The source of these data is ChEMBL document CHEMBL3758104, “Reinvestigating Old Pharmacophores: Are 4-Aminoquinolines and Tetraoxanes Potential Two-Stage Antimalarials?” (J Med Chem, 2016).

The term IC50 denotes the point on the concentration scale where inhibition reaches its midpoint. The half-life is the time needed for the level to fall by half in the phase considered.

The test system of data set [1] is Plasmodium berghei. The data set can be described thus: Antimalarial activity against Plasmodium berghei ANKA infected in C57Bl6 mouse assessed as increase in cure rate at 80 mg/kg/day, po administered for day 3 to 5 by Thompson test. The data set is classed as functional, organism-based. A digest of the protocol:
(§1)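 Modified Thompson test: C57Bl6 female mice inoculated intraperitoneally on day 0 with 1×10^6 P. berghei ANKA-infected erythrocytes; compound suspended in 0.5% hydroxyethylcellulose–0.1% Tween 80, given orally once daily on days 3, 4 and 5 post infection. Parasitemia by Giemsa-stained thin tail-blood smears on days 0, 3, 6, 10, 13, 17, 20, 24, 27, 31. Cure = survival without parasitemia to day 31.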

In data set [2] the test system is Plasmodium berghei. As to the kind of experiment: Antimalarial activity against Plasmodium berghei ANKA infected in C57Bl6 mouse at 80 mg/kg/day, po measured on day 3 to 5 by Thompson test. The data set is classed as functional.
Data set [3] deals with Plasmodium berghei. As to the kind of experiment: Antimalarial activity against Plasmodium berghei ANKA infected in C57Bl6 mouse assessed as increase in survival rate at 80 mg/kg/day, po administered for day 3 to 5 by Thompson test. In kind it is functional, organism-based. A digest of the protocol:
as §1

Data set [4] has as its system Mus musculus. As to the kind of experiment: Toxicity in Plasmodium berghei ANKA infected C57Bl6 mouse at 80 mg/kg/day, po administered for 3 days measured 2 times a day for 31 days. The data set is classed as organism-based. To be noted: in vivo, 744 h.
Data set [5] deals with Mus musculus. As to the kind of experiment: Toxicity in Plasmodium berghei ANKA infected C57Bl6 mouse at 160 mg/kg/day, po administered for 3 days measured 2 times a day for 31 days. In kind it is organism-based. Particulars: in vivo, 744 h.
Data set [6] has as its system Plasmodium berghei. The data set can be described thus: Antimalarial activity against Plasmodium berghei ANKA infected in C57Bl6 mouse assessed as reduction of parasitemia at 160 mg/kg/day, po administered for day 3 to 5 measured on day 6 by Thompson test. The data set is classed as functional, organism-based. A digest of the protocol: as §1
Data set [7] concerns Plasmodium berghei. The data set can be described thus: Antimalarial activity against Plasmodium berghei ANKA infected in C57Bl6 mouse assessed as reduction of parasitemia at 160 mg/kg/day, po administered for day 3 to 5 measured after 10 to 14 days by Thompson test. The data set is classed as functional, organism-based. In a few lines: as §1
The subject of data set [8] is Plasmodium berghei. As to the kind of experiment: Antimalarial activity against Plasmodium berghei ANKA infected in C57Bl6 mouse at 40 mg/kg/day, po on days 3 to 5 by Thompson test. The data set is classed as functional.
In data set [9] the test system is Plasmodium berghei. As to the kind of experiment: Antimalarial activity against Plasmodium berghei ANKA infected in po dosed C57Bl6 mouse administered on day 3 to 5 by Thompson test. In kind it is functional. A digest of the protocol: as §1
For data set [10], the system named is Plasmodium falciparum. As to the kind of experiment: Antimalarial activity against 4th to 5th gametocyte stage of Plasmodium falciparum 3D7elo1-pfs16-CBG99 assessed as inhibition of gametocyte viability by luciferase reporter gene assay. In kind it is functional, organism-based. A digest of the protocol: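 Stage IV–V gametocytes of luciferase-expressing 3D7elo1-pfs16-CBG99 strain (CBG99 under pfs16 promoter); luciferase activity as viability read-out. Viability = 100×(treated−blank)/(untreated−blank), blank = 100 nM epoxomicin-treated sample. Epoxomicin and dihydroartemisinin as positive controls. IC50 from nonlinear regression of dose–response; mean of three experiments in duplicate.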
(Reporter assays use an easily measured gene product as a stand-in for the process of interest.)

A short description of data set [11]: Selectivity index, ratio of IC50 for mouse RAW 264.7 cells to IC50 for chloroquine susceptible Plasmodium falciparum D6. In kind it is toxicity. To be noted: read-out: Ratio IC50.
Data set [12] deals with RAW264.7. The data set can be described thus: Cytotoxicity against mouse RAW264.7 cells. The data set is classed as cell-based.
The test system of data set [13] is Plasmodium falciparum. As to the kind of experiment: Antimalarial activity against chloroquine-susceptible Plasmodium falciparum D6 after 48 hrs by [3H]hypoxanthine incorporation assay. In kind it is functional, organism-based. A digest of the protocol:
(§2)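 P. falciparum D6 (Sierra I/UNC clone), W2 (Indochina I clone), TM91C235 (South-East Asian clone) cultured with compound; growth inhibition by [3H]hypoxanthine incorporation (modified Desjardins/Milhous method). Chloroquine, mefloquine, artemisinin as positive controls. IC50 in nM; technical triplicates, curve fits R2 0.96–1.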

The test system of data set [14] is Plasmodium falciparum. The data set can be described thus: Antimalarial activity against mutidrug resistant Plasmodium falciparum TM91C235 after 48 hrs by [3H]hypoxanthine incorporation assay. In kind it is functional, organism-based. In a few lines:
as §2

A short description of data set [15]: Half life in mouse liver microsomes at 1 uM by LC-MS/MS analysis. The data set is classed as ADME.
Data set [16] relates to Plasmodium falciparum. The data set can be described thus: Antimalarial activity against chloroquine-resistant Plasmodium falciparum W2 after 48 hrs by [3H]hypoxanthine incorporation assay. The data set is classed as functional, organism-based. A digest of the protocol:
as §2

A short description of data set [17]: Half life in human liver microsomes at 1 uM by LC-MS/MS analysis. In kind it is ADME. A general note: Liver microsomes are vesicles of endoplasmic reticulum, rich in cytochrome P450 enzymes.
For data set [18], the system named is Plasmodium berghei. The data set can be described thus: Antimalarial activity against Plasmodium berghei ANKA infected in C57Bl6 mouse at 160 mg/kg/day, po measured on day 3 to 5 by Thompson test. The data set is classed as functional.

Active and inactive are the calls of the source.

Consider `Fc1ccc2scc(CNCCCNc3ccnc4cc(Cl)ccc34)c2c1`, for which the outcome in [1] and in data set [3] was inactive. The compound further showed an MST in data set [2] of 14 days. In addition, the Activity result in data set [4] is recorded as “Non-toxic”; in data set [5], “Toxic”.

`Clc1ccc2c(NCCNCC34CC5CC(CC(C5)C3)C4)ccnc2c1`: the outcome in data set [6] was Active. The outcome in [7] was inactive. Moreover, in [8], the MST is over 21.4 days. Besides, the MAC in [9] is on record as 40 mg/kg/day. The Activity result in data set [5] is on record as “Non-toxic”.

Consider `C[C@H]1[C@@H](O)O[C@@H]2O[C@@]3(C)CC[C@H]4[C@H](C)CC[C@@H]1[C@@]24OO3` [ARTENIMOL], for which the IC50 in data set [10] was 440 nM.

`CC(CNCC12CC3CC(CC(C3)C1)C2)Nc1ccnc2cc(Cl)ccc12` (centres undefined): in data set [11], the selectivity ratio is 2900. The IC50 in [12] is 2900 nM; in data set [13], 1 nM; in data set [14] it was 1 nM; in data set [16], 3 nM. Further, the half-life at 1 µM in data set [15] worked out at 10 min; in data set [17] it was 11 min.

Consider `CC(CNCCC12CC3CC(CC(C3)C1)C2)Nc1ccnc2cc(Cl)ccc12` (centres undefined), for which, in data set [11], the selectivity ratio was found to be 2910. Besides, the outcome in [6] was Active. In addition, the IC50 in [12] worked out at 2910 nM; in [13] it was 1 nM; in data set [14], 1 nM; in data set [16], 4 nM. Besides, in [7], the outcome was inactive. The half-life at 1 µM was determined as 60 min in [15] and 57 min in [17]. In addition, the MST in data set [18] is 27.6 days. Besides, in [5], the Activity result is listed as “Non-toxic”.
